IDH1 mut inh: IDH1 R132H (human) inhibition; IDH1 R132H reductase, diaphorase/resazurin fluorescence, 60 min; inhibition, % at 10 µM; hit rate 0.18% among 70,000; AID 624101; in the data active = inhibition above about 34%; inconclusive = no clear call, values can overlap the other calls; inactive = below about 11%;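 note: 0% = DMSO and 100% = no enzyme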
KDM4C inh: inhibitors of human demethylase GASC-1 KDM4C; inhibition, % at 12.5 µM; AID 720574; hit rate 0.15% among 96,000; Q9H3R0; GST-KDM4C 2-372, H3K9me3 peptide, LANCE TR-FRET;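 active = mean replicate inhibition above about 25%, with at least 55% of replicates also reaching it, limit read from the data, passing the limit was not always enough; inconclusive = only one of those two conditions met; inactive = neither condition met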
Target sequence (Q9H3R0 2-372 limits assumed): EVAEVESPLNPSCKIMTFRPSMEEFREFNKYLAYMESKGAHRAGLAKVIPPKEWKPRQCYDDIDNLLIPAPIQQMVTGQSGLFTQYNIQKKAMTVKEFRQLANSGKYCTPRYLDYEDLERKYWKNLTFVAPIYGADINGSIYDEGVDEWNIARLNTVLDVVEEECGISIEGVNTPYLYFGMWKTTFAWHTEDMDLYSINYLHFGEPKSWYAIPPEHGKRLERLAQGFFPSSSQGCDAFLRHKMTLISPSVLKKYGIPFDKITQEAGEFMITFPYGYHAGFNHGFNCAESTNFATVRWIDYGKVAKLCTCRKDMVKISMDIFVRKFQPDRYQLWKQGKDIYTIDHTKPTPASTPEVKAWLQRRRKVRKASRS
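Test system: N-terminal GST-fused human GASC-1 (KDM4C) fragment, residues 2-372; quantity: GASC-1 enzyme at 10 nM final in reaction; dosing: single dose; schedule: 30 min demethylation and 1 h detection at room temperature; signal: LANCE TR-FRET, excitation 340 nm, emissions 618 and 671 nm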
T cruzi growth-1: blocks T. cruzi growth in NIH3T3 culture; T. cruzi beta-gal in NIH3T3, GalScreen luminescence, 90 h; inhibition, % at 8.34 µM; hit rate 5.9% among 77,000;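 active = mean inhibition above about 93%, with at least 55% of replicates each passing it, limit read from the data, passing the limit was not always enough; inconclusive = only one of those two conditions holds; inactive = neither condition holds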
T cruzi growth-2: inhibitors of T. cruzi proliferation; shares compounds with T cruzi growth-1; T. cruzi beta-gal in NIH3T3, GalScreen luminescence, 90 h; hit rate 72% among 5,600; inhibition, % at 8.35 µM; AID 651739;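 active = mean replicate inhibition above about 95% and at least 55% of replicates individually reaching it, limit read from the data; inconclusive = only one of the two criteria is met; inactive = neither criterion is met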
T cruzi growth-3: Trypanosoma cruzi proliferation inhibition; shares compounds with T cruzi growth-1; T. cruzi beta-gal in NIH3T3, GalScreen luminescence, 90 h; inhibition, % at 2.09 µM; hit rate 21% among 5,600;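 active = mean inhibition above about 95%, with at least 55% of replicates also reaching it, limit read from the data; inconclusive = meets just one of the two conditions; inactive = meets neither condition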;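 note: plate controls were neutral control median for no effect and positive control median for full effect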
3T3 cytotox: cytotoxicity in mouse NIH/3T3 fibroblasts | shares compounds with T cruzi growth-1 | NIH/3T3 viability, CellTiter-Glo ATP luminescence, 90 h | hit rate 14% among 5,600 | cytotoxicity (signal decrease), % at 8.35 µM;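 active = mean signal decrease across replicates above about 35% based on untreated-well scatter, with enough replicates individually passing, limit read from the data; inconclusive = no rule stated though some were filed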;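 note: 0% = median of neutral control wells and 100% = median of positive control wells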
3T3 cytotox 2: kills mouse NIH/3T3 fibroblasts. NIH/3T3 viability, CellTiter-Glo ATP luminescence, 90 h. shares compounds with T cruzi growth-1. hit rate 56% among 5,600. inhibition, % at 24.9 µM;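 active = mean loss of cell viability signal at or above a set limit, and enough replicates individually reaching it; inconclusive = meets only the mean limit or only the replicate share; inactive = meets neither condition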;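 note: 0% = median of neutral control wells and 100% = median of positive control wells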
The depositor's hits bear a star; ? = inconclusive; . = not tested or not shown. Only a selection was taken, and hits are over-represented in it overall.

SMILES	IDH1 mut inh	KDM4C inh	T cruzi growth-1	T cruzi growth-2	T cruzi growth-3	3T3 cytotox	3T3 cytotox 2
Cc1cccc(-c2ccc([C@H]3[C@@H](CO)N4CCCCN(S(=O)(=O)c5cccc(C)c5)C[C@@H]34)cc2)c1	.	-1	73	.	.	.	.
C[C@H](NC(=O)C[C@@H]1CC[C@@H]2[C@H](COC[C@H](O)CN2Cc2ccc(C(F)(F)F)cc2)O1)c1ccccc1	.	0	168*	79	6	-3	23
CN(C)CC(=O)N1[C@H](C#N)[C@H](c2ccccc2-c2ccccc2F)[C@H]1CO	.	-1	.	.	.	.	.
COc1ccc(NC(=O)N2CCCCN3[C@H](CO)[C@@H](c4ccc(-c5ccccc5F)cc4)[C@H]3C2)cc1	.	6	48	.	.	.	.
N#C[C@@H]1[C@@H](c2ccc(C3=CCCCC3)cc2)[C@@H](CO)N1C(=O)NC1CCCC1	.	2	.	.	.	.	.
Cc1ccc(S(=O)(=O)Nc2ccc3c(c2)CC(=O)N([C@H](C)CO)C[C@@H](C)[C@H](CN(C)Cc2ccc4c(c2)OCO4)O3)cc1	-1	-1	104*	106*	55	14	25*
C[C@@H]1CCCCO[C@@H](CN(C)S(=O)(=O)c2ccc(F)cc2)[C@H](C)CN([C@@H](C)CO)C(=O)c2cc(NC(=O)Nc3ccc(C(F)(F)F)cc3)ccc2O1	3	-1	100*	109*	114*	-8	12
C[C@@H]1CCCCO[C@H](CN(C)Cc2ccc3c(c2)OCO3)[C@H](C)CN([C@H](C)CO)C(=O)c2cc(NC(=O)Nc3ccc(C(F)(F)F)cc3)ccc2O1	.	0	?	96*	116*	?	95*
Cc1noc(C)c1NC(=O)Nc1ccc2c(c1)C(=O)N([C@H](C)CO)C[C@H](C)[C@H](CN(C)S(=O)(=O)c1ccc(Cl)cc1)OCCCC[C@H](C)O2	.	0	?	55	-43	-21	-30
COc1ccccc1NC(=O)N1CCCCN2[C@H](C1)[C@H](c1ccc(C#Cc3ccccc3)cc1)[C@@H]2CO	.	0	114*	104*	80	27	30*
Cc1cccc(-c2ccc([C@@H]3[C@@H](CO)N4CCCCN(S(=O)(=O)c5ccccc5C)C[C@H]34)cc2)c1	.	-2	81	.	.	.	.
C[C@H]1CN([C@@H](C)CO)S(=O)(=O)c2ccc(C#CC3CCCC3)cc2O[C@@H]1CN(C)Cc1cccnc1	.	0	98*	101*	111*	-10	105*
C[C@H]1CN([C@@H](C)CO)C(=O)c2c(c3ccccc3n2C)-c2ccccc2CO[C@H]1CN(C)Cc1ccc(F)cc1	.	1	.	.	.	.	.
Cc1ccc(S(=O)(=O)N2CC[C@@H]3[C@H]2c2cc(C#Cc4ccccc4F)ccc2N[C@@H]3CO)cc1	.	1	?	113*	110*	24	?
COc1ccccc1C#Cc1ccc([C@@H]2[C@H]3CN(CCC(F)(F)F)CCCCN3[C@H]2CO)cc1	.	-1	98*	97*	101*	61*	107*
CN1c2ccc(-c3cccc(F)c3)cc2[C@@H]2[C@@H](CCN2C(=O)Cc2cccnc2)[C@@H]1CO	.	4	73	.	.	.	.
N#Cc1cccc(-c2ccc([C@@H]3[C@@H](CO)N4CCCCN(C(=O)Nc5ccc(F)cc5)C[C@@H]34)cc2)c1	.	0	109*	106*	75	47*	98*
CCCNC(=O)C[C@@H]1CC[C@H]2[C@@H](COc3ccc(NC(=O)NCC)cc3C(=O)N2C)O1	.	1	56	.	.	.	.
Cc1cccc(CN(C)C[C@@H]2Oc3ncc(-c4cccc(C(F)(F)F)c4)cc3C(=O)N([C@H](C)CO)C[C@@H]2C)c1	-1	2	84	.	.	.	.
CN1C(=O)c2cc(NC(=O)c3cnccn3)ccc2OC[C@H]2O[C@@H](CC(=O)N[C@H]3CCN(Cc4ccccc4)C3)CC[C@@H]21	.	-1	82	.	.	.	.
C[C@H](CO)N1C[C@H](C)[C@@H](CN(C)C(=O)c2ccccc2F)Oc2ncc(C#Cc3ccncc3)cc2C1=O	1	-2	.	.	.	.	.
CC(=O)N1[C@H](CO)[C@@H](c2ccccc2)C12CN(C(=O)c1ccc3c(c1)OCO3)C2	.	2	.	.	.	.	.
